Experimental data from ChEMBL document CHEMBL3045170, “Synthesis and biological activity of organotin 4-methyl-1,2,3-thiadiazole-5-carboxylates and benzo[1,2,3]thiadiazole-7-carboxylates” (J Agric Food Chem, 2010).

Columns and labels:
Format in all cases: functional
Settings in all cases: for inhibition of growth at 50 µg/mL: 48 h, read-out: GI
Mycosphaerella arachidis = test: Fungicidal activity against Mycosphaerella arachidis assessed as growth inhibition at 50 ug/ml after 2 days
Procedure, shortened: (§1)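 Poisoned-plate mycelial growth assay. The test sample was mixed into molten potato dextrose agar in a Petri dish before it set. Fungus was inoculated and incubated at 24-26 °C. Colony spread diameter was measured after 2 days, and percent growth inhibition was calculated relative to the corresponding control plate.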

Botrytis cinerea = test: Fungicidal activity against Botryotinia fuckeliana assessed as growth inhibition at 50 ug/ml after 2 days; procedure, shortened: as §1
[1] = system: Botryosphaeria berengeriana; test: Fungicidal activity against Botryosphaeria berengeriana assessed as growth inhibition at 50 ug/ml after 2 days; procedure, shortened: as §1
Alternaria solani = test: Fungicidal activity against Alternaria solani assessed as growth inhibition at 50 ug/ml after 2 days; procedure, shortened: as §1
Fusarium graminearum = test: Fungicidal activity against Fusarium graminearum assessed as growth inhibition at 50 ug/ml after 2 days
Procedure, shortened: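 Mycelial growth test on potato dextrose agar (9 mL) in Petri dishes, with the plate mixed thoroughly before setting. Gibberella zeae inoculated and cultured at 24-26 °C. Colony spread diameter measured after 2 days, and growth inhibition calculated relative to the corresponding control.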

| Compound | growth inhibition (GI) (Mycosphaerella arachidis) | growth inhibition (GI) (Botrytis cinerea) | growth inhibition (GI) [1] | growth inhibition (GI) (Alternaria solani) | growth inhibition (GI) (Fusarium graminearum) | inhibition of growth at 50 µg/mL (Mycosphaerella arachidis) | inhibition of growth at 50 µg/mL (Botrytis cinerea) | inhibition of growth at 50 µg/mL [1] | inhibition of growth at 50 µg/mL (Alternaria solani) | inhibition of growth at 50 µg/mL (Fusarium graminearum) |
| --- | --- | --- | --- | --- | --- | --- | --- | --- | --- | --- |
| triethylstannyl benzo[d][1,2,3]thiadiazole-7-carboxylate | 100% | 100% | 100% | 100% | 100% |  |  |  |  |  |
| tricyclohexylstannyl benzo[d][1,2,3]thiadiazole-7-carboxylate | 76.7% | 94.1% | 92.5% | 50% | 50% |  |  |  |  |  |
| O=C(O)c1cccc2nnsc12 [1,2,3-benzothia-diazole-7-carboxylic acid] |  |  |  |  |  | 30.8% | 72.1% | 40.5% | 42.4% | 60.7% |
| triphenylstannyl benzo[d][1,2,3]thiadiazole-7-carboxylate | 71.8% | 91.9% | 97.2% | 92.5% | 54.8% |  |  |  |  |  |
| diethylstannanediyl dibenzo[d][1,2,3]thiadiazole-7-carboxylate | 20.5% | 43.2% | 36.7% | 32.3% | 50% |  |  |  |  |  |
| dibutylstannanediyl dibenzo[d][1,2,3]thiadiazole-7-carboxylate | 23.1% | 29.7% | 27.3% | 19.8% | 58.3% |  |  |  |  |  |
| CCCC1COC(Cn2cncn2)(c2ccc(Cl)cc2Cl)O1 (stereo not given) [PROPICONAZOLE] |  |  |  |  |  | 100% | 100% | 100% | 89.2% | 100% |
| tributylstannyl benzo[d][1,2,3]thiadiazole-7-carboxylate | 97.4% | 98.2% | 97.2% | 92.5% | 92.9% |  |  |  |  |  |
